# According to ChEMBL document CHEMBL4732226, “Discovery of a potent G-protein-coupled receptor 119 agonist for the treatment of type 2 diabetes” (Bioorg Med Chem, 2021):
# Legend:
# [1] = Toxicity in female Wistar rat assessed as albumin level at 400 mg/kg, po after 28 days (reference value: 3.57 +/- 0.14 g.dl); assay type: organism-based; settings: in vivo, 672 h, time 28 day
# [2] = Toxicity in female Wistar rat assessed as AST level at 200 mg/kg, po after 28 days (reference value: 128.84 +/- 21.42 U/L); assay type: organism-based; settings: in vivo, 672 h, time 28 day
# [3] = Toxicity in female Wistar rat assessed as ratio of ovaries to body weight at 100 mg/kg, po after 28 days (reference value: 0.091 +/- 0.009); assay type: organism-based; settings: in vivo, 672 h, time 28 day
# [4] = Toxicity in male Wistar rat assessed as ratio of heart to body weight at 100 mg/kg, po after 28 days (reference value: 0.333 +/- 0.036); assay type: organism-based; settings: in vivo, 672 h, time 28 day
# [5] = Toxicity in male Wistar rat assessed as ratio of liver to body weight at 200 mg/kg, po after 28 days (reference value: 3.142 +/- 0.231); assay type: organism-based; settings: in vivo, 672 h, time 28 day
# [6] = Toxicity in female Wistar rat assessed as mortality up to 400 mg/kg, po after 28 days; assay type: organism-based; settings: in vivo, 672 h, time 28 day
# Summary of the method: (§1)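 Repeated-dose oral toxicity by gavage in Wistar rats, 10 males and 10 females per group, given 100, 200 or 400 mg/kg once daily for 28 days. Endpoints were clinical signs, mortality, neurobehaviour, food intake, ophthalmic examination and body weight. Animals were sacrificed on day 29 for blood biochemistry, organ-to-body weight ratios and histopathology.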
# [7] = Toxicity in male Wistar rat assessed as ratio of kidney to body weight at 400 mg/kg, po after 28 days (reference value: 0.787 +/- 0.078); assay type: organism-based; settings: in vivo, 672 h, time 28 day
# [8] = AUC(0 to t) in Sprague-Dawley rat at 25 mg/kg, po up to 24 hrs; assay type: ADME, organism-based; design: route oral, dose 25 mg/kg, time <=24; settings: in vivo
# Summary of the method: (§2)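 Male SD rats fasted overnight, water ad libitum, fed 4 h after dosing. Single oral gavage of 25 mg/kg as a homogeneous suspension in 0.5% Tween 80 in 0.5% Na-CMC. Blood drawn into Na-heparin tubes at 0.25, 0.5, 1, 2, 4, 6, 8 and 24 h; plasma stored at -70°C. Parameters by non-compartmental analysis, with C0 taken as zero and BLQ samples set to zero.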
# [9] = Toxicity in female Wistar rat assessed as ratio of liver to body weight at 400 mg/kg, po after 28 days (reference value: 3.219 +/- 0.221); assay type: organism-based; settings: in vivo, 672 h, time 28 day
# [10] = Toxicity in male Wistar rat assessed as ALT level at 200 mg/kg, po after 28 days (reference value: 30.47 +/- 2.63 U/L); assay type: organism-based; settings: in vivo, 672 h, time 28 day
# [11] = Toxicity in male Wistar rat assessed as ALT level at 400 mg/kg, po after 28 days (reference value: 30.47 +/- 2.63 U/L); assay type: organism-based; settings: in vivo, 672 h, time 28 day
# [12] = Toxicity in male Wistar rat assessed as ratio of testes to body weight at 200 mg/kg, po after 28 days (reference value: 1.248 +/- 0.073); assay type: organism-based; settings: in vivo, 672 h, time 28 day
# [13] = Toxicity in female Wistar rat assessed as ratio of liver to body weight at 100 mg/kg, po after 28 days (reference value: 3.219 +/- 0.221); assay type: organism-based; settings: in vivo, 672 h, time 28 day
# [14] = Toxicity in female Wistar rat assessed as ratio of thymus to body weight at 400 mg/kg, po after 28 days (reference value: 0.260 +/- 0.025); assay type: organism-based; settings: in vivo, 672 h, time 28 day
# [15] = Elimination rate constant in Wistar rat at 10 mg/kg, po up to 24 hrs; assay type: ADME, organism-based; settings: in vivo
# Summary of the method: (§3)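 Single oral dose at 10 mg/kg given to male Wistar rats and to Beagle dogs; bioavailability also determined in both species.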
# [16] = Toxicity in female Wistar rat assessed as AST level at 100 mg/kg, po after 28 days (reference value: 128.84 +/- 21.42 U/L); assay type: organism-based; settings: in vivo, 672 h, time 28 day
# [17] = Toxicity in male Wistar rat assessed as ratio of epididymides to body weight at 100 mg/kg, po after 28 days (reference value: 0.361 +/- 0.028); assay type: organism-based; settings: in vivo, 672 h, time 28 day
# [18] = AUC(0 to infinity) in Wistar rat at 10 mg/kg, po up to 24 hrs; assay type: ADME, organism-based; design: route oral, dose 10 mg/kg, time <=24; settings: in vivo; summary of the method: as §3
# [19] = Toxicity in male Wistar rat assessed as ratio of kidney to body weight at 200 mg/kg, po after 28 days (reference value: 0.787 +/- 0.078); assay type: organism-based; settings: in vivo, 672 h, time 28 day
# [20] = Toxicity in female Wistar rat assessed as urea level at 200 mg/kg, po after 28 days (reference value: 48.09 +/- 5.3 mg/dl); assay type: organism-based; settings: in vivo, 672 h, time 28 day
# [21] = Half life in Sprague-Dawley rat at 25 mg/kg, po up to 24 hrs; assay type: ADME, organism-based; settings: in vivo; summary of the method: as §2
# [22] = Cmax in Sprague-Dawley rat at 25 mg/kg, po up to 24 hrs; assay type: ADME, organism-based; design: route oral, dose 25 mg/kg, time <=24; settings: in vivo; summary of the method: as §2
# [23] = Toxicity in female Wistar rat assessed as ratio of heart to body weight at 200 mg/kg, po after 28 days (reference value: 0.38 +/- 0.037); assay type: organism-based; settings: in vivo, 672 h, time 28 day
# [24] = Toxicity in female Wistar rat assessed as globulin level at 200 mg/kg, po after 28 days (reference value: 2.44 +/- 0.18 g/dl); assay type: organism-based; settings: in vivo, 672 h, time 28 day
# [25] = Toxicity in male Wistar rat assessed as urea level at 100 mg/kg, po after 28 days (reference value: 58.14 +/- 9.13 mg/dl); assay type: organism-based; settings: in vivo, 672 h, time 28 day
# [26] = Toxicity in female Wistar rat assessed as ALT level at 100 mg/kg, po after 28 days (reference value: 21.28 +/- 2.31 U/L); assay type: organism-based; settings: in vivo, 672 h, time 28 day
# [27] = Toxicity in male Wistar rat assessed as ratio of adrenals to body weight at 200 mg/kg, po after 28 days (reference value: 0.020 +/- 0.003); assay type: organism-based; settings: in vivo, 672 h, time 28 day
# [28] = Toxicity in male Wistar rat assessed as ratio of testes to body weight at 100 mg/kg, po after 28 days (reference value: 1.248 +/- 0.073); assay type: organism-based; settings: in vivo, 672 h, time 28 day
# [29] = Toxicity in male Wistar rat assessed as ratio of liver to body weight at 400 mg/kg, po after 28 days (reference value: 3.142 +/- 0.231); assay type: organism-based; settings: in vivo, 672 h, time 28 day
# [30] = Toxicity in female Wistar rat assessed as ratio of spleen to body weight at 100 mg/kg, po after 28 days (reference value: 0.244 +/- 0.032); assay type: organism-based; settings: in vivo, 672 h, time 28 day
# [31] = Toxicity in female Wistar rat assessed as ratio of kidney to body weight at 400 mg/kg, po after 28 days (reference value: 0.801 +/- 0.071); assay type: organism-based; settings: in vivo, 672 h, time 28 day
# [32] = Toxicity in female Wistar rat assessed as neurobehavioral changes at 400 mg/kg, po after 28 days; assay type: organism-based; settings: in vivo, 672 h, time 28 day; summary of the method: as §1
# [33] = Tmax in Beagle dog at 10 mg/kg, po up to 24 hrs; assay type: ADME, organism-based, Canis lupus familiaris; settings: in vivo; summary of the method: as §3
# [34] = Toxicity in male Wistar rat assessed as AST level at 400 mg/kg, po after 28 days (reference value: 119.4 +/- 9.3 U/L); assay type: organism-based; settings: in vivo, 672 h, time 28 day
# [35] = Toxicity in male Wistar rat assessed as ALT level at 100 mg/kg, po after 28 days (reference value: 30.47 +/- 2.63 U/L); assay type: organism-based; settings: in vivo, 672 h, time 28 day
# [36] = Toxicity in female Wistar rat assessed as ALT level at 200 mg/kg, po after 28 days (reference value: 21.28 +/- 2.31 U/L); assay type: organism-based; settings: in vivo, 672 h, time 28 day
smiles,measurement,setting,value
Cc1c(Oc2cccc(/C=C3\SC(=O)NC3=O)c2)ncnc1OC1CCN(C(=O)OC(C)(C)C)CC1,Activity,[1],3.57 g/dL
same,Activity,[2],128.19 U/L
same,Ratio,[3],0.089
same,Ratio,[4],0.347
same,Ratio,[5],3.304
same,Activity,[6],Non-Toxic
same,Ratio,[7],0.845
same,AUC(0-t) at 24 h,[8],19100 ng·h/mL
same,Ratio,[9],3.172
same,Activity,[10],30.15 U/L
same,Activity,[11],29.6 U/L
same,Ratio,[12],1.289
same,Ratio,[13],3.243
same,Ratio,[14],0.244
same,k el at 24 h,[15],1.94e-05 s⁻¹
same,Activity,[16],120.42 U/L
same,Ratio,[17],0.371
same,AUC(0-inf),[18],1900 ng·h/mL
same,Ratio,[19],0.847
same,Activity,[20],46.42 mg/dL
same,half-life,[21],3.09 h
same,Cmax,[22],4960 ng/mL
same,Ratio,[23],0.394
same,Activity,[24],2.42 g/dL
same,Activity,[25],55.36 mg/dL
same,Activity,[26],22.37 U/L
same,Ratio,[27],0.023
same,Ratio,[28],1.228
same,Ratio,[29],3.22
same,Ratio,[30],0.241
same,Ratio,[31],0.806
same,Activity,[32],Non-Toxic
same,Tmax,[33],3 h
same,Activity,[34],116.36 U/L
same,Activity,[35],28.9 U/L
same,Activity,[36],22.2 U/L
